# Most compounds without a hit are left out; they make up all but 3.9% or so of the library.
# HSF1 inh: HSF1 inhibition | 0.77% of 300,000 active | AID 2098 | NIH3T3-HGL HSE-luciferase, MG132-induced, luminescence 8 h; active compounds read low | activity change, negative = inhibition, % at 7.5 µM (by protocol);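 active = more than half of replicate wells show activity change below -50%, luminescence cut by over half; inconclusive = some wells, but at most half, below -50%; inactive = no replicate well below -50%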;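 also: luciferase reports HSF-1 transcriptional activity via heat shock element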
# HSP90 inh: blocks HSP90-mediated luciferase refolding in reticulocyte lysate. Rabbit reticulocyte lysate, luciferase refolding luminescence, 3 h. 0.91% of 290,000 active. AID 1789. inhibition, % at 5.6 µM;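 active = inhibition above the screen-wide mean plus 3 SD, computed separately per campaign, cut at about 16% in these data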;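 also: inhibitors lower the luminescence because luciferase stays unfolded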
# NS3 helicase inh: blocks Hepatitis C virus NS3 helicase unwinding. NS3 helicase DNA unwinding, Cy5 molecular beacon fluorescence. inhibition, % at 10.9 µM. 0.56% of 290,000 active. AID 1800;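 active = inhibition above the mean of all tested compounds plus 3 SD, set per campaign, cut at about 35% in these data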
#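 System: Hepatitis C virus NS3 helicase domain fragment enzyme | Reagent: Annealed dual-labelled DNA beacon duplex, ATP-started | Compound dosing: 10.9 µM single point, 0.8% DMSO | Incubation: 1 h reaction at 25 °C, ATP-initiated | Technique: Cy5 fluorescence | Evaluation: Percent inhibition from t60/t0 fluorescence ratio | Benchmarks: Low DMSO, high thioflavine S at 110 µM | Replication: Singlicate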
# DNA FID counter-1: displaces DNA intercalator in HCV helicase counter-screen. 0.17% of 290,000 active. DNA fluorescent intercalator displacement, fluorescence. inhibition, % at 7.9 µM;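 also: higher means more ethidium bromide displaced from hairpin DNA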
# HSF1 activator: increases HSF-1 driven luciferase reporter signal; 1.7% of 300,000 active; AID 504408; activation, % at 9 µM; NIH3T3-HGL HSF-1 luciferase reporter, MG132, 8 h; 100% = twice DMSO control signal;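 active = mean replicate activation of at least 50% with a set share of replicates each reaching 50%; inconclusive = only one of those two conditions met; inactive = mean below 50% and too few replicates reaching it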
# core dimer inh: HCV core protein dimerization inhibition. TR-FRET GST/Flag-core106 dimerization, 1536-well. inhibition, % at 5 µM. 0.33% of 300,000 active. AID 1899;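 active = inhibition above the mean of all tested compounds plus 3 SD, set per screening campaign, cut at about 45% in these data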
#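 Assay system: tagged HCV core106 pair (GST and Flag); medium: KF-containing HEPES buffer, pH 7.45, DTT, CHAPS, BSA; also added: Eu donor and XL665 acceptor anti-tag antibodies; dosing: 5 µM single dose; timing: compound-protein-antibody incubation 4 h at 22.5 °C; signal: TR-FRET 671 and 617 nm emission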
# NS3 helicase cf: HCV NS3 helicase inhibition, confirmation assay. shares compounds with NS3 helicase inh. NS3 helicase DNA unwinding, Cy5 molecular beacon fluorescence. inhibition, % at 10.9 µM. 31% of 1,600 active. AID 1943;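 active = inhibition above the mean of all tested compounds plus 3 SD, cutoff set per campaign, cut at about 36% in these data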
# DNA FID counter-2: counter-screen for HCV NS3 helicase inhibitors: DNA intercalator displacement | shares compounds with NS3 helicase inh | DNA fluorescent intercalator displacement, fluorescence | inhibition, % at 7.9 µM | 4% of 1,600 active;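 also: higher means more displacement of ethidium bromide from the DNA hairpin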
# A number is an active result; n = inactive; u = inconclusive; x = no result shown. Rule as the data show it, unless noted: active = inhibition above about 37%; inactive = the rest.
SMILES,HSF1 inh,HSP90 inh,NS3 helicase inh,DNA FID counter-1,HSF1 activator,core dimer inh,NS3 helicase cf,DNA FID counter-2
COc1ccc(CN(C)C(=O)c2sccc2-c2ccccc2)c(OC)c1,n,n,n,n,n,n,x,x
CCNc1ccccc1CP(=O)(c1ccccc1)c1ccccc1O (stereo unspecified),n,n,63.5,n,n,n,n,n
Cc1cc(C)nc(NS(=O)(=O)c2ccc(NC(=O)c3ccc(N4C(=O)CCC4=O)cc3)cc2)n1,n,n,60,n,n,n,n,n
Cc1oc(-c2ccccc2Cl)nc1CSc1nc2c(c(=O)[nH]1)CCC2,n,n,n,n,n,n,x,x
C/C(=N\NC(=O)c1ccc(O)cc1)c1ccc(N2CCOCC2)cc1,n,n,n,n,n,n,x,x
O=C(O)c1cc(N/N=C/c2ccc(N3CCOCC3)s2)ccc1Cl,x,n,46.7,n,x,n,79.7,n
c1ccc(-c2onc(-c3ccco3)c2-c2ccc3[nH]ccc3c2)cc1,n,n,n,n,n,n,x,x
CN(C)S(=O)(=O)c1cccc(NC(=S)N/N=C/c2cc(Br)ccc2O)c1,n,n,46,n,n,n,53,n
CC(C)(C)NCC1(CO)SC(N)=NC1=O (stereo unspecified),n,n,n,n,n,n,x,x
CCN(CC)c1ccc(N=Cc2ccc([N+](=O)[O-])o2)cc1,n,n,57,n,n,n,n,n
O=C(O)c1ccc(/C=N/NC(=O)c2cc(-c3ccc4c5c(cccc35)CC4)n[nH]2)cc1,n,n,36.9,n,n,n,65.3,n
CCC(=O)Nc1ccc(NC(=O)c2ccc3c(c2)OCO3)cc1,n,n,n,n,n,n,x,x
CCCCCN(C(=O)CCC(=O)OCc1cccc(C)c1)c1c(N)n(CCCC)c(=O)[nH]c1=O,n,x,x,x,n,n,x,x
COC(=O)C1(C)NC(c2ccc(O)cc2)C2C(=O)N(c3ccccc3)C(=O)C21 (stereo unspecified),n,n,n,n,n,n,x,x
CCOc1ccccc1OCCOCCN1CC(C)OC(C)C1 (stereo unspecified),n,n,n,n,n,n,x,x
CSc1ccc(Cl)c(C(=O)OCC(=O)N2CCOCC2)c1,n,n,n,n,n,n,x,x
Cc1sc2nc3c(SC(C)C(=O)O)cc(C(=O)c4ccccc4O)cn3c(=O)c2c1C (stereo unspecified),n,n,44.7,n,n,n,69.8,55.9
CCc1nnc(NC(=O)c2cc(-c3ccco3)nc3ccccc23)s1,n,n,38,n,n,73,n,n
Cc1ccc(C2C(C#N)=C(N)SC(N)=C2C#N)c(C)c1,n,n,36,n,u,n,n,n
O=C(CSc1nc2c(c(=O)[nH]1)CCC2)Nc1ccccc1Cl,n,n,n,n,n,n,x,x
Cc1ccc(-c2nc(=S)c3c(n2Cc2ccco2)CCCC3)cc1,x,n,41,n,x,x,n,n
CC(C)C(C(=O)O)N1C(=O)/C(=C/C=C/c2ccco2)SC1=S (stereo unspecified),n,n,44.5,n,n,57.2,77.9,n
O=C(O)c1ccccc1C(=O)c1ccc(-c2ccccc2)cc1,n,n,42,n,n,n,n,n
O=C1/C(=C/c2ccco2)CCc2ccccc21,n,n,n,n,n,n,x,x
Cc1ccc(OCC(O)CN2C(=O)NC(C)(C)C2=O)c(C)c1 (stereo unspecified),n,n,n,n,n,n,x,x
SMILES,HSF1 inh,HSP90 inh,NS3 helicase inh,DNA FID counter-1,HSF1 activator,core dimer inh,NS3 helicase cf,DNA FID counter-2
CC(C)c1nc2scc(-c3ccc(Cl)cc3)c2c(=O)n1N,n,n,n,n,n,n,x,x
COc1ccccc1C(=O)CC(=O)C(=O)Nc1cccc([N+](=O)[O-])c1C,n,n,37,n,n,n,n,n
CN(CCc1nc2ccc(Cl)cc2[nH]1)Cc1nc(CC2CC2)no1,n,n,n,n,n,n,x,x
Cc1ccc(CC(=O)O/N=C(\N)Cc2ccc([N+](=O)[O-])cc2)cc1,n,n,38,n,n,n,n,n
CC(=O)OC1CC(C)N(C(=O)c2ccccc2)c2ccc(C)cc21 (stereo unspecified),n,n,n,n,n,n,x,x
COc1ccc(C(=O)CC(=O)C(=O)Nc2ccc(C)cc2Cl)cc1,n,n,38,n,u,n,n,n
COc1ccc(NC(=O)c2cc(-c3ccco3)nc3ccccc23)cc1S(=O)(=O)N1CCOCC1,n,n,54,n,n,81,73,n
COc1ccc2c(c1)C1CC(C)(NC(=O)C1S(=O)(=O)c1ccc(F)cc1)O2 (stereo unspecified),n,n,n,n,n,n,x,x
Cc1cccc(Nc2ccc([N+](=O)[O-])cc2C(=O)O)c1,n,n,37.2,n,n,n,65.5,n
NNC(=O)c1ccc2nc(-c3ccc(Br)cc3)cn2c1,n,n,n,n,n,n,x,x
C=CCNC(=O)COC(=O)c1ccc(Cl)c(S(=O)(=O)N(Cc2ccccc2)c2ccccc2)c1,x,n,n,n,x,n,x,x
Cc1ccccc1-c1n[nH]c(=S)n1/N=C/C=C/c1ccco1,n,n,37.7,n,n,n,n,n
C=CCOC(=O)COc1ccc2c(C)c(C)c(=O)oc2c1,n,n,n,n,n,n,x,x
Cc1ccc(S(=O)(=O)N2CCC(C(=O)OCC(=O)N(C)CC(=O)Nc3ccc(F)cc3)CC2)cc1C,n,x,x,x,n,n,x,x
COc1cccc(C(=O)CC(=O)C(=O)Nc2ccc(C)cc2Cl)c1,n,n,63,n,n,n,n,n
O=C(COC(=O)c1ccc(N2CCCC2=O)cc1)NCc1ccco1,n,n,n,n,n,n,x,x
CC(=O)c1c(C)[nH]c(C(=O)NCCC2=CCCCC2)c1C,n,n,n,n,n,n,x,x
COc1ccc(S(=O)(=O)N2CCN(CCC(=O)Nc3ccccc3F)CC2)cc1,n,n,n,n,n,n,x,x
Cc1cc(O)ccc1NC(=O)CCN1C(=O)c2ccc([N+](=O)[O-])cc2C1=O,n,n,n,n,n,n,x,x
Nc1c(C(=O)NC2CCCC2)sc2nc(-c3cccs3)ccc12,n,n,56,n,56,n,n,n
Cc1nnc(-c2ccco2)c2cn(-c3cccc(Br)c3)nc12,n,n,39.0,n,n,n,n,n
Cc1ccc(C)c(-c2nnc(NC(=O)Cc3ccc(F)cc3)o2)c1,n,n,42,n,n,n,n,n
COC(=O)c1cc(C(=O)c2ccc(C(C)(C)C)cc2)c[nH]1,n,n,n,n,n,n,x,x
Cc1ccc(-n2nnc(-c3cccnc3)n2)cc1,n,x,x,x,n,n,x,x
COc1ccc(/C=C2\N=C(c3ccccc3Cl)NC2=O)cc1,n,n,n,n,n,x,x,x

# Screens deposited in PubChem BioAssay by several laboratories.
